Consider eleven compounds from ChEMBL document CHEMBL1158126, “Sodwanone and yardenone triterpenes from a South African species of the marine sponge Axinella inhibit hypoxia-inducible factor-1 (HIF-1) activation in both breast and prostate tumor cells” (J Nat Prod, 2006).

Assay [1] concerns the target T1, Hypoxia inducible factors; HIF-1-alpha, HIF-2-alpha (Homo sapiens, UniProt Q16665+Q99814). The experiment in a line: Inhibition of hypoxia-induced HIF1 activation in human T47D cells by reporter gene assay. The format is cell-based. The procedure, abridged:
(§1)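 Luciferase reporter cells (T47D or PC-3) transfected, treated with compound and exposed to hypoxia (1% O2:5% CO2:94% N2). Normoxic comparison at 5% CO2:95% air. Compounds from 10 mM isopropanol stocks, tested up to 30 μM. Luciferase activity measured.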
For orientation: Reporter assays use an easily measured gene product as a stand-in for the process of interest.

For assay [2], the target named is T1, Hypoxia inducible factors; HIF-1-alpha, HIF-2-alpha. The experiment in a line: Inhibition of 1,10 phenanthroline-induced HIF1 activation in human T47D cells by reporter gene assay. It counts as cell-based. The procedure, abridged:
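Transfected T47D luciferase reporter cells. HIF-1 induced with the hypoxia mimetic 1,10-phenanthroline at 10 μM. Compounds from 10 mM isopropanol stocks, tested up to 30 μM. HIF-1 activity read as luciferase activity.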

Assay [3] has the same target. Briefly: Inhibition of hypoxia-induced HIF1 activation in human PC3 cells by reporter gene assay. It counts as cell-based. The following applies: pc-3. The procedure, abridged: as §1
The test system of assay [4] is T47D. The experiment in a line: Cytotoxicity against human T47D cells after 48 hrs by neutral red assay. The format is functional, cell-based. The procedure, abridged:
(§2)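 Cells kept in DMEM/F12 with 10% FBS and antibiotics at 37° C, 5% CO2:95% air. Plated at 30,000 cells/well and grown 24 h. Compounds diluted in serum-free DMEM/F12 and added (n = 3). Incubated 48 h at 37° C under normoxia. Viability read by neutral red at OD540. % inhibition = 1 - OD540(treated)/OD540(control). Highest concentration tested 30 μM.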

The subject of assay [5] is MDA-MB-231. The experiment in a line: Cytotoxicity against human MDA-MB-231 cells after 48 hrs by neutral red assay. The format is functional, cell-based. The following applies: MDA-MB-231, 48 h. The procedure, abridged: as §2
Assay [6] has as its system PC-3. The experiment in a line: Cytotoxicity against human PC-3 cells after 48 hrs by neutral red assay. The following applies: PC-3, 48 h. It counts as functional, cell-based. A digest of the protocol:
as §2

Assay [7] deals with DU-145. Briefly: Cytotoxicity against human DU145 cells after 48 hrs by neutral red assay. It counts as functional, cell-based. The settings on record: DU-145, 48 h. The procedure, abridged:
as §2

Each structure is given as a SMILES string.

Take `C[C@H]1CC[C@@H]2OC(C)(C)C(=O)CC[C@@]2(C)[C@@]12O[C@H]([C@@]1(C)CC[C@@H]3OC(C)(C)C(=O)CC[C@]31C)C[C@H]2O`: the IC50 in assay [1], in assay [2], in assay [3], in assay [4], in assay [5] and in assay [6] was greater than 30 µM throughout. Besides, in assay [7], the IC50 – broadly, the concentration that gives 50% inhibition – is greater than 30 µM.

For `C=C1CC[C@@H]2OC(C)(C)[C@H](O)CC[C@@]2(C)[C@@H]1CC[C@]1(O)[C@@H](C)CC[C@@H]2OC(C)(C)C(=O)CC[C@]21C`, the IC50 in assay [1] was 25 µM; in assay [2], greater than 30 µM; in assay [3] it was greater than 30 µM; in assay [4] it was greater than 30 µM; in assay [5] it was greater than 30 µM; in assay [6] it was greater than 30 µM. The compound also had an IC50 in assay [7] greater than 30 µM.

Consider `C=C1CC[C@@H]2OC(C)(C)[C@H](OC(C)=O)CC[C@@]2(C)[C@@H]1CC[C@]1(O)[C@@H](C)CC[C@@H]2OC(C)(C)C(=O)CC[C@]21C`, for which the IC50 in assay [1] was 20 µM; in assay [2], greater than 30 µM; in assay [3], greater than 30 µM; in assay [4] it was 22 µM; in assay [5], greater than 30 µM; in assay [6] it was greater than 30 µM. The compound also registered an IC50 in assay [7] greater than 30 µM.

In the case of `CC1=C(CCC2=C(C)C(=O)C(O)=C3C(C)(C)C(=O)CC[C@]23C)[C@]2(C)CCC(=O)C(C)(C)O[C@H]2CC1` [10,11-DIHYDROSODWANONE B], the IC50 was 20 µM in assay [1]; 30 µM in assay [2]; greater than 30 µM in assay [3]; greater than 30 µM in assay [4]; greater than 30 µM in assay [5]; greater than 30 µM in assay [6]. In assay [7], this compound showed an IC50 greater than 30 µM.

Turning to `CC1=C(CC[C@H]2[C@]3(C)CCC(=O)C(C)(C)O[C@H]3CC[C@]2(C)O)[C@@]2(C)CCC(=O)C(C)(C)C2=C(O)C1=O` [SODWANONE A], the IC50 in assay [1] is 20 µM; in assay [2] it was greater than 30 µM; in assay [3], greater than 30 µM; in assay [4] it was greater than 30 µM; in assay [5], greater than 30 µM; in assay [6], greater than 30 µM. In addition, the IC50 in assay [7] was greater than 30 µM.

Regarding `CC1=C(CC[C@@H]2[C@H](C)CC[C@@H]3OC(C)(C)C(=O)CC[C@]32C)[C@@]2(C)CCC(=O)C(C)(C)C2=C(O)C1=O` [SODWANONE B], the IC50 in assay [1], in assay [2], in assay [3], in assay [4], in assay [5] and in assay [6] was greater than 30 µM each time. Moreover, in assay [7], the IC50 was greater than 30 µM.

Turning to `CC1=C(CCC2=C(C)CC[C@@H]3OC(C)(C)[C@H](O)CC[C@@]23C)[C@]2(C)CCC(=O)C(C)(C)O[C@H]2CC1` [SODWANONE T], the IC50 in assay [1] was 20 µM; in assay [2], 20 µM; in assay [3] it was greater than 30 µM; in assay [4] it was greater than 30 µM; in assay [5], greater than 30 µM; in assay [6], greater than 30 µM. Besides, in assay [7], the IC50 was greater than 30 µM.

As to `CC1=C(CCC23CCC(=O)C(C)(C)C2=C(O)C(=O)C(C)=C3C)[C@]2(C)CCC(=O)C(C)(C)O[C@H]2CC1` (stereo partly drawn) [SODWANONE U], the IC50 in assay [1], in assay [2], in assay [3], in assay [4], in assay [5] and in assay [6] was greater than 30 µM throughout. In assay [7], this compound came in with an IC50 greater than 30 µM.

On to `C[C@H]1CC[C@@H]2OC(C)(C)[C@@H](O)CC=C2[C@@]1(C)CC[C@]1(C)[C@@H](C)CC[C@@H]2OC(C)(C)[C@@]3(O)CC[C@]21O3` [SODWANONE V], for which the IC50 in assay [1] is 15 µM; in assay [2], 15 µM; in assay [3], 15 µM; in assay [4], greater than 30 µM; in assay [5] it was 23 µM; in assay [6] it was greater than 30 µM. In addition, the IC50 in assay [7] is greater than 30 µM.

Take `CC(C)C(=O)CC[C@@]1(C)[C@@H]2CC[C@H](C)[C@@]1(CC[C@@]1(C)C3=CC[C@@H](O)C(C)(C)O[C@@H]3CC[C@H]1C)O2` [SODWANONE W]: the IC50 in assay [1], in assay [4], in assay [5], in assay [6] and in assay [7] was greater than 30 µM throughout.

`C[C@H]1CC[C@@H]2OC(C)(C)C(=O)CC[C@@]2(C)[C@]12CC[C@@H]([C@@]1(C)CC[C@@H]3OC(C)(C)C(=O)CC[C@]31C)O2` [YARDENONE]: the IC50 in assay [1], in assay [4], in assay [5], in assay [6] and in assay [7] was greater than 30 µM each time.
